Screening data: PubChem, Johns Hopkins Ion Channel Center
Most compounds without a hit are left out; they make up all but 2.3% or so of the library.
TRPC4 agonist = activators of mouse TRPC4 channel, primary screen, Fluo4 calcium, HEK293 TRPC4beta/mu-opioid cells; Short transient receptor potential channel 4 (Mus musculus), Q9QUQ5; Fluo4 calcium fluorescence; stronger effect = higher value; B-score at 10 µM; 310,000 compounds, 0.49% hits; AID 2237, 2010;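 active = B-score above 5 SD of library B-scores, and initial fluorescence ratio not above library mean plus 5 SD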;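 note: positive B-score marks a calcium rise read as TRPC4 activation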
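Material: HEK293 stable line with TRPC4beta plus mu-opioid receptor; technique: Fluo4 calcium-sensitive dye fluorescence, kinetic, 1 Hz baseline; timing: Fluo4 dye loading 45 min at room temperature, 110 s recording; controls: assay buffer as low control, maximal DAMGO as high control; read-out: integrated baseline-normalised fluorescence ratio, converted to per-well B score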
TRPC6 inh = mouse TRPC6 channel inhibitors, primary screen, cell-based, HEK293, membrane potential dye | B-score at 10 µM | ACh-evoked depolarization; stronger effect = lower value | Short transient receptor potential channel 6 (Mus musculus), Q61143 | 310,000 compounds, 1.1% hits;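 active = B-score under library mean minus 3 SD, initial fluorescence not abnormally high, positive integrated signal ratio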;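 note: B-score derived from integrated fluorescence ratio over the kinetic read; more negative B-score means stronger inhibition of depolarization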
Target sequence (Q61143 whole entry, looked up): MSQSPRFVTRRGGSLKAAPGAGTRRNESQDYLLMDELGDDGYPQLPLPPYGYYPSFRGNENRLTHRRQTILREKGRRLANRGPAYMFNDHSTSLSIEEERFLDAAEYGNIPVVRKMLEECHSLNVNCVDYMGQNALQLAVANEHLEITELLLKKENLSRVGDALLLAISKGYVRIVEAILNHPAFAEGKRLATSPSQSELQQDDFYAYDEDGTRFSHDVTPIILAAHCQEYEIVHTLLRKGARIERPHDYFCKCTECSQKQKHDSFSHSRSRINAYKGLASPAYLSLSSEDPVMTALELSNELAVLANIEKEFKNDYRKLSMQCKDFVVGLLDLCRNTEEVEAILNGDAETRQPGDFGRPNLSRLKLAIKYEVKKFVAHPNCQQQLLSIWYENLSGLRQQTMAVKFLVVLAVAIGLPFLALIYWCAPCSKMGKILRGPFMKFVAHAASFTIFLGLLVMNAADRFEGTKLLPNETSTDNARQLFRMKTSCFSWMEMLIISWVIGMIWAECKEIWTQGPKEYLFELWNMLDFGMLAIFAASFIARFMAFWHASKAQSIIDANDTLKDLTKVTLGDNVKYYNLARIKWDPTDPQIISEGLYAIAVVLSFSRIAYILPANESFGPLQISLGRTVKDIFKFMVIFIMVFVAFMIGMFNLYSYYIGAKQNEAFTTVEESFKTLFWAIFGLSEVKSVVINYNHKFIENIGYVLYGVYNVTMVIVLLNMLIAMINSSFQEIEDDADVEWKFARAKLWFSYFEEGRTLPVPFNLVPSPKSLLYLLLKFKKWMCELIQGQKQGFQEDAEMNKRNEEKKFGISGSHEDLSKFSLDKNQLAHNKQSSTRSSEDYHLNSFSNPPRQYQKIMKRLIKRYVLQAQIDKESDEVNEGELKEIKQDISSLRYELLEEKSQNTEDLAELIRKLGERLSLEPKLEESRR
TRPC4 PAM = positive allosteric modulators of TRPC4, primary screen, cell-based, mouse TRPC4beta, HEK293 mu-opioid, Fluo-4 calcium; Short transient receptor potential channel 4 (Mus musculus), Q9QUQ5; DAMGO EC20, Fluo-4 Ca2+ flux; stronger effect = higher value; B-score at 10 µM; 310,000 compounds, 0.42% hits;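 active = B-score of calcium response area above 5 SD of library B-scores, with initial fluorescence ratio within 5 SD of library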;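 note: B-score of integrated fluorescence ratio over time as area under calcium response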
TRPC4 block = inhibitors of mouse TRPC4 channel, primary screen, Fluo4 calcium, HEK293 TRPC4beta/mu-opioid cells; Short transient receptor potential channel 4 (Mus musculus), Q9QUQ5; DAMGO-evoked Fluo4 calcium flux; stronger effect = lower value; B-score at 10 µM; 300,000 compounds, 0.39% hits; AID 2247, 2010;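 active = B-score over 3 SD under the library average, no early fluorescence shift, positive overall ratio signal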
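Material: HEK293 cells with stable TRPC4beta plus mu-opioid receptor expression; probe or stimulus: DAMGO in two steps, submaximal then maximal; technique: Fluo4 calcium fluorescence by kinetic imaging, 5 s 1 Hz baseline; measure: integrated fluorescence ratio relative to baseline, converted to per-well B score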
TRPC6 activator = mouse TRPC6 channel activators, primary screen, cell-based, HEK293, membrane potential dye. Short transient receptor potential channel 6 (Mus musculus), Q61143. HEK293-TRPC6 membrane potential dye fluorescence; stronger effect = higher value. B-score at 10 µM. 310,000 compounds, 0.13% hits. AID 2550, 2010;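 active = B-score of the integrated fluorescence ratio above library mean plus 3 SD, and starting fluorescence ratio within library mean plus 5 SD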;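 note: higher score means more depolarization so channel activation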
HEK293 MPD ctr = parental HEK293 membrane potential modulation, confirmation, counter-screen for TRPC6 modulator project, cell-based | membrane potential signal change, % at 10 µM | 2,400 compounds, 51% hits | AID 488924, 2010 | membrane potential dye fluorescence | shares compounds with TRPC6 inh;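 active = membrane potential signal moves up or down beyond 5 SD from buffer-only wells, on both duplicate plates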
HEK293 MPD ctr 2 = parental HEK293 nonspecific activity of TRPC6 modulators, second screen | shares compounds with TRPC6 inh | membrane potential dye fluorescence; after compound, maximal acetylcholine stimulation | inhibition, % at 10 µM | 2,400 compounds, 14% hits | AID 488926;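 active = membrane potential signal drops by more than 5 SD from the mean control signal, in both duplicate plates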;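 note: plate controls were acetylcholine ECmax control wells for no effect and buffer only wells for full effect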
TRPC4/MOR mod = TRPC4 modulation by TRPC6 hit compounds, confirmation, selectivity assay for TRPC6 modulator project, cell-based, HEK293 TRPC4/mu-opioid, membrane potential dye, mouse. 2,400 compounds, 69% hits. shares compounds with TRPC6 inh. membrane potential fluorescence. percent change from control (negative = decrease, positive = increase), % at 10 µM;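 active = membrane potential signal moved up or down beyond 5 SD of buffer control wells, in both duplicate plates, actives on both sides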;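 note: plate controls were assay buffer wells for no effect and DAMGO maximal-effect wells for full effect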
TRPC4 ctr inh 2 = second check of whether TRPC6 modulators also affect mouse TRPC4. HEK293 TRPC4/mu-opioid, membrane potential dye fluorescence; stimulated with maximal-effect DAMGO. inhibition, % at 10 µM. shares compounds with TRPC6 inh. 2,400 compounds, 55% hits;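 active = drop in membrane potential signal beyond 5 SD of the control wells in both duplicate plates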;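 note: TRPC4 counter screen for TRPC6 hits run under conditions tuned for TRPC6 not TRPC4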
TRPC6 inh conf = mouse TRPC6 channel inhibitors, confirmation, HEK293 cells, membrane potential dye, duplicate | shares compounds with TRPC6 inh | ACh-evoked depolarization | inhibition, % at 10 µM | 3,300 compounds, 43% hits;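 active = fluorescence ratio falls more than 5 SD below the full-stimulation control mean, in both duplicate runs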;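 note: integrated fluorescence ratio of peak minus minimum over baseline after agonist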
TRPC6 act confirm = mouse TRPC6 channel activators, confirmation, HEK293 cells, membrane potential dye, duplicate. shares compounds with TRPC6 inh. HEK293-TRPC6 membrane potential dye fluorescence, FDSS. activation, % at 10 µM. 2,800 compounds, 11% hits. AID 488961, 2010;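 active = ratio signal rise beyond 5 SD above unstimulated control wells' mean, seen in both duplicate runs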;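 note: plate controls were buffer EC0 wells for no effect and acetylcholine ECmax response for full effect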
* marks the source's active call; other numbers are inactive results; i = inactive; nt = not tested or not shown.

SMILES | TRPC4 agonist | TRPC6 inh | TRPC4 PAM | TRPC4 block | TRPC6 activator | HEK293 MPD ctr | HEK293 MPD ctr 2 | TRPC4/MOR mod | TRPC4 ctr inh 2 | TRPC6 inh conf | TRPC6 act confirm
CC(=O)Nc1nnc(CCS(=O)(=O)c2ccc(C)cc2)s1 | i | i | i | i | i | nt | nt | nt | nt | nt | nt
CCN(CC)CCNC(=O)c1ccc(NC(=O)c2ccc(Cl)c(S(=O)(=O)N3CCCCCC3)c2)cc1 | i | -6* | i | i | i | 113%* | 76%* | 12%* | i | 42%* | nt
NC(=NCCc1c[nH]c2ccccc12)NC(=O)c1ccc(F)cc1 | i | -6.5* | i | i | i | i | i | i | 54%* | 44%* | i
C=CCN1C(=O)c2ccc(C(=O)N(CC)CC(=O)Nc3ccc(OC)cc3)cc2C1=O | i | i | i | i | i | nt | nt | nt | nt | nt | nt
CCc1nc2ccc(F)cc2c(C(=O)NC2CCCCC2C)c1C (configuration not stated) | i | i | i | i | 14* | 428%* | i | 86%* | 44%* | nt | 171%*
Nc1nc(Nc2ccc(Cl)cc2)nc2ccccc12 | i | -12* | i | i | i | -163%* | 90%* | -36%* | 88%* | 84%* | i
Cc1cc(=O)n(C(C)(C)C)c(=O)n1Cc1ccccc1 | i | i | i | i | i | nt | nt | nt | nt | nt | nt
CCC/C=N/NC(=O)C1COc2ccccc2O1 (configuration not stated) | i | i | i | i | i | nt | nt | nt | nt | nt | nt
c1ccc(N2CCN(Cc3nc4ccccc4[nH]3)CC2)nc1 | i | i | i | i | i | nt | nt | nt | nt | nt | nt
CN1C(=O)C2C(c3ccc(N(C)C)cc3)=NN(Cc3ccccc3)C2C1=O (configuration not stated) | i | i | i | i | i | nt | nt | nt | nt | nt | nt
O=C(N/N=C/c1cc(Br)cc(Br)c1O)c1cccc(S(=O)(=O)N2CCOCC2)c1 | i | -5.7* | i | i | i | i | i | 26%* | i | i | i
O=C(Cc1ccc([N+](=O)[O-])cc1)NCc1cccnc1 | i | -5.2* | i | i | i | i | i | i | i | i | i
COC(=O)c1oc2ccc(Br)cc2c1NC(=O)CN1CCN(C)CC1 | i | -5.5* | i | i | i | i | i | -16%* | 52%* | 48%* | i
Cc1cccc(C)c1NC(=O)CSC(=O)c1sc2ccccc2c1Cl | i | i | i | i | i | nt | nt | nt | nt | nt | nt
CN(C)CC/C=C1/c2ccccc2Sc2ccc(Cl)cc21 | i | -5.3* | i | i | i | i | i | 9.0%* | 54%* | 48%* | i
O=C(NN1CCOCC1)NC12CC3CC(CC(C3)C1)C2 | i | i | i | i | i | nt | nt | nt | nt | nt | nt
O=C(/C=C/c1ccc2c(c1)OCO2)Nc1c(C(=O)O)[nH]c2ccccc12 | i | i | i | i | 14* | i | i | 16%* | i | i | 54%*
Nc1c(-c2ccccc2)sc2ccc3ccccc3[n+]12 | i | -5* | i | i | i | -99%* | i | -18%* | i | 44%* | i
CNCCC1Sc2ccccc2Oc2ccccc21 (configuration not stated) | i | -5.6* | i | i | i | 86%* | i | 41%* | 59%* | i | nt
Cc1ccc(OC(=O)CCC(=O)Nc2ccc(S(=O)(=O)Nc3cc(C)on3)cc2)cc1 | i | i | i | i | i | nt | nt | nt | nt | nt | nt
O=C1CS(=O)(=O)c2ccccc2N1 | i | i | i | i | i | nt | nt | nt | nt | nt | nt
